Screens deposited in PubChem BioAssay by several laboratories.
The entries come from a sample that favours hits as a whole.
Hsp70 act = Hsp70 transcriptional activation, primary screen | 200,000 compounds, 0.04% hits | HeLa Hsp70 promoter luciferase reporter, luminescence; scaled: vehicle 0, proteasome-inhibitor control 100% | activation, % at 10 µM | AID 1203;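 active = activation above the mean across all tested compounds plus 3 SD, cutoff set per campaign, cut at about 5.5% in these data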;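 note: 100% = MG132 at 30 µM as the positive control and 0% = DMSO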
HSF1 inhib = HSF1 inhibition; 300,000 compounds, 0.77% hits; activity change, negative = inhibition, % at 7.5 µM (by protocol); NIH3T3-HGL HSE-luciferase, MG132-induced, luminescence 8 h; hits give low values; AID 2098;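 active = more than half of replicate wells show activity change below -50%, luminescence cut by over half; inconclusive = some wells, but at most half, below -50%; inactive = no replicate well below -50%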;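 note: luciferase reports HSF-1 transcriptional activity via heat shock element; 0% = median of DMSO wells and -100% = zero luminescence signal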
T cruzi repl = blocks replication of Trypanosoma cruzi; T. cruzi beta-gal in NIH3T3, luminescence, 90 h; inhibition, % (test concentration not listed); 300,000 compounds, 1.4% hits;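 active = mean inhibition across valid replicates above about 55%, limit read from the data; inconclusive = mean below that limit but half or more replicates reach it; inactive = mean below it, under half of replicates reach it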;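 note: signal also drops with host cell toxicity which is not excluded here; 0% = plate median of DMSO wells and 100% = zero luminescence signal; higher percent means less beta-gal luminescence so fewer parasites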
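System: NIH/3T3 fibroblasts plus reporter T. cruzi. Medium: DMEM plus 2% FBS. Probe or stimulus: 5000 reporter trypomastigotes per well. Compound: single 50 nL compound addition per well in DMSO. Incubation: co-culture of at least 90 h after 3 h attachment. Detection: GalScreen β-gal luminescence, detergent lysis, 60 min. Evaluation: parasite load inhibition, %.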
Lmaj promast = Leishmania major promastigote growth inhibition; Leishmania major promastigotes, resazurin fluorescence viability; inhibition, % at 10 µM; 200,000 compounds, 9% hits; AID 1063; in the data active = inhibition above about 50%;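 note: promastigotes grown with compound for 44 hours at 28 °C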
HSF1 activator = increases HSF-1 driven luciferase reporter signal; 300,000 compounds, 1.7% hits; AID 504408; activation, % at 9 µM; NIH3T3-HGL HSF-1 luciferase reporter, MG132, 8 h; 100% = twice DMSO control signal;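 active = mean replicate activation of at least 50% with a set share of replicates each reaching 50%; inconclusive = only one of those two conditions met; inactive = mean below 50% and too few replicates reaching it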;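 note: 0% = median of the neutral control wells and 100% = twice that signal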
Starred values were filed as active, the others as inactive; ? = inconclusive; . = not tested or not shown.

SMILES | Hsp70 act | HSF1 inhib | T cruzi repl | Lmaj promast | HSF1 activator
Cc1csc(SCC(=O)Nc2cc(S(=O)(=O)N3CCCC3)ccc2Cl)n1 | -0.1 | -54.0* | 16.2 | 4.2 | -62.8
CCC(=O)c1ccc(OCC(O)CN(CCc2ccccc2)Cc2ccccc2)cc1 (centres undefined) | -0.3 | -3.6 | ? | 99.6* | 1.7
Cc1ccc(C)n1-c1ccc(C(=O)NN)s1 | -0.2 | 3.2 | -3.1 | -7.0 | -1.5
C=CCSc1nc2sc3c(c2c(=O)n1-c1ccc(C)cc1)CCN(C)C3 | . | -6.8 | 36.7 | . | -25.3
CC1CN(C(=O)CCC(=O)NCc2ccccn2)c2ccccc2O1 (centres undefined) | . | -1.0 | -11.8 | . | 33.1
Cc1ccc(S(=O)(=O)N(C)c2ccc(OCC(=O)Nc3nc(-c4ccccc4)cs3)cc2)cc1 | -0.4 | 12.5 | 42.8 | 89.3* | 6.0
O=C(Nc1cnn(Cc2ccc(F)cc2)c1)C(c1ccccc1)c1ccccc1 | -0.3 | 12.8 | 5.2 | 51.3* | 41.5
Cc1ccsc1-c1nc(CN2C[C@@H](C)O[C@@H](C)C2)c(C)o1 | -0.4 | 4.1 | -6.9 | -3.0 | 19.4
CCN(CC)C(=O)CSc1nnc(COc2ccccc2)n1N | -0.1 | -5.7 | -16.8 | -5.3 | 5.2
Cc1cc(=O)oc2ccc(OCc3ccccc3)cc12 | . | -2.1 | -16.7 | . | 4.5
N#Cc1c2c(c(Nc3ccc(O)cc3)n3c1nc1ccccc13)CCC2 | -0.5 | 29.8 | 4.7 | -6.3 | 66.0*
Cc1ccc(Cl)c2sc(NC(=O)C3=COCCO3)nc12 | . | 8.6 | 8.7 | . | 20.4
O=C(Nc1ccc2c(c1)CCC2)c1cccs1 | 0.1 | 26.0 | -9.0 | -0.3 | 55.3*
Cc1ccc(S(=O)(=O)c2cc3c(=O)n4ccccc4nc3n(Cc3ccco3)c2=N)cc1C | -0.1 | 29.9 | 2.6 | 56.0* | ?
N=c1sccn1CC(=O)NC(c1ccccc1)c1ccccc1 | -0.1 | -2.5 | -27.5 | 6.1 | 0.9
CCc1cccc(NC(=S)N(CCOC)C(C)c2ccco2)c1 (centres undefined) | . | -2.9 | -1.3 | . | -9.0
O=S(=O)(c1ccc(F)cc1)c1snnc1-c1ccccc1 | 0.1 | 10.1 | 4.1 | 81.1* | 2.3
CCNC(=S)N/N=C/c1ccc(OCc2ccc(C(=O)OC)cc2)cc1 | -0.3 | -4.3 | 15.1 | -5.1 | -2.2
Cc1cc(=O)oc2cc(OCc3ccccc3)ccc12 | . | 38.2 | -0.5 | . | 58.0*
Cc1ccccc1CC(=O)NC1CCCc2ccccc21 (centres undefined) | . | 36.5 | -10.1 | . | 65.0*
COc1ccccc1CNC(=O)C(NC(=O)c1ccccc1)C(C)C (centres undefined) | -0.1 | 4.1 | 5.9 | 7.0 | 2.7
CCOc1ccc(C(=O)Nc2ccc(N3CCN(C)CC3)cc2)cc1 | . | 2.6 | 8.1 | . | -1.8
COc1cc2c(cc1OC)C(c1cc(C)ccc1C)CC(=O)N2 (centres undefined) | . | 3.3 | 12.0 | . | 16.0
O=C(c1cnn2c(C(F)(F)F)cc(-c3ccccc3)nc12)N1CCCCC1c1cccnc1 (centres undefined) | 0.0 | 3.8 | 58.6* | 52.0* | 25.0
Cc1ccccc1-n1cnc2cc(NCc3cccs3)ccc21 | 0.0 | 6.4 | 12.4 | 19.8 | 12.8
SMILES | Hsp70 act | HSF1 inhib | T cruzi repl | Lmaj promast | HSF1 activator
CN(CCOc1cccc(C(F)(F)F)c1)Cc1ccccc1 | 1.7 | 4.8 | 7.3 | -3.0 | -7.9
CCOC(=O)COc1c(Cl)cc(/C=C2\N=C(C)OC2=O)cc1OC | . | -6.1 | -2.5 | . | -1.3
COc1ccc(CCN(C(=O)c2cccc(F)c2)C2CC(=O)N(c3ccccc3)C2=O)cc1 (centres undefined) | -0.1 | 1.9 | -1.9 | -2.1 | 22.5
COc1cccc(C(C(=O)NC2CCCC2)N(CC2CCCO2)C(=O)Cc2cccs2)c1 (centres undefined) | 0.1 | 5.5 | -7.4 | -7.0 | 4.1
CCC(=O)N1CCN(c2ccc(Cl)cc2NC(=O)c2ccc([N+](=O)[O-])o2)CC1 | . | 15.9 | 46.7 | . | 7.5
O=C(COC(=O)C1CCN(S(=O)(=O)c2ccc3c(c2)OCCO3)CC1)Nc1cccc2ccccc12 | -0.3 | -8.3 | -10.2 | -0.7 | 6.3
CCCCNC(=O)CN1C(=O)NC(CCc2ccccc2)C1=O (centres undefined) | 0.0 | 2.5 | -3.7 | 14.0 | -5.8
CCCCCN(C(=O)CCC(=O)OCc1ccc(C(C)(C)C)cc1)c1c(N)n(CCCC)c(=O)[nH]c1=O | . | -2.4 | 27.3 | . | 1.6
COc1ccc(CNC(=O)C(c2ccccc2F)N(C(=O)c2csnn2)C2CC2)cc1 (centres undefined) | . | -0.7 | -19.0 | . | 18.3
COc1cc([N+](=O)[O-])ccc1NC(=O)Nc1ccc2c(c1)OCCO2 | -0.3 | 14.4 | 23.9 | 18.7 | 17.3
COc1ccc(S(=O)(=O)NCCCN2CCOCC2)c2ccccc12 | -0.3 | -4.8 | 6.6 | 91.8* | 2.1
N#Cc1nc(COc2ccc(-c3ccccc3)cc2)oc1NCCCN1CCOCC1 | -0.6 | 3.0 | -4.0 | 63.6* | 22.9
COc1ccc(-c2nc(CCl)cs2)cc1 | 0.1 | -0.7 | 5.5 | 11.2 | 3.2
CCOc1nc(Nc2ccc([N+](=O)[O-])cc2)nc(NC(C)(C)C)n1 | -0.4 | 24.8 | 35.2 | 73.7* | 23.0
CC(C)(CN1CCN(C(c2ccccc2)c2ccccc2)CC1)NS(=O)(=O)c1ccccc1 | . | 9.7 | 62.3* | . | 20.6
O=C(CSC(=S)N1CCSCC1)c1ccc(Cl)cc1 | 0.1 | 5.1 | 12.3 | -5.5 | -6.2
Cc1ccccc1CC1(CO)CCCN(Cc2nc(-c3cccs3)oc2C)C1 (centres undefined) | -0.3 | 1.7 | 29.2 | 54.8* | 16.0
CC1CN(C)CCC1OC(=O)c1ccccc1 (centres undefined) | . | -11.0 | 51.6 | . | -18.8
CC1=CC(C)(C)Nc2ccc(OS(=O)(=O)c3ccc(C)cc3)cc21 | -0.1 | 1.7 | 52.8 | 93.7* | -1.4
COc1ccc(-c2csc(NC(=O)c3ccc(OCC(=O)N4CCOCC4)c(OC)c3)n2)cc1 | -0.4 | -12.1 | 44.0 | 35.8 | -2.8
C=CCNCCCCOc1ccc(OCC)cc1 | -0.2 | 1.7 | 19.1 | 100.1* | 39.2
COc1cc(NC(=O)Cn2ncc(Cl)c(Cl)c2=O)c(C)cc1[N+](=O)[O-] | 0.2 | -92.7* | 84.5* | 89.4* | -93.4
COc1cc(CCC(=O)NNC(=O)c2ccc(C)cc2)cc(OC)c1OC | -0.4 | -9.9 | -15.6 | -2.2 | -13.5
Cc1cc(C)nc(NC2=NC3CCCCC3N2)n1 (centres undefined) | -0.1 | -2.7 | -18.3 | 64.2* | 12.8
CCOc1cccc(-c2nn(-c3ccccc3)cc2/C=C(/C#N)C(=O)NCCCn2ccnc2)c1 | -0.4 | -3.7 | 27.7 | 100.3* | 30.3
Cc1ccc(-c2[nH]ncc2/C=N/n2c(COc3ccccc3)nc3ccccc3c2=O)cc1 | -0.3 | -11.6 | 31.3 | 41.3 | -26.5
